From ChEMBL document CHEMBL3112473, “Synthesis of a novel series of thiazole-based histone acetyltransferase inhibitors” (Bioorg Med Chem, 2014)
Active and inactive are the calls of the source.

Experiments:
HeLa [1] = test: Cytotoxicity against human HeLa cells assessed as cell viability at 50 to 100 uM after 48 to 72 hrs by trypan blue exclusion assay; format: cell-based
Method in brief: (§1)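 Trypan blue exclusion on HeLa, U87 glioblastoma and BE-SK-N-BE(2) neuroblastoma cells. Compound added at final 50 and 100 µM and incubated 48 or 72 h at 37 °C, then cells collected and counted. About 1.5 × 10⁵ cells counted per point. Viability given as mean percentage of viable/dead cells relative to untreated controls.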

U-87MG ATCC [2] = test: Inhibition of histone acetyltransferase in human U87 cells assessed as AcH3 and H3AcK18 level after 48 to 72 hrs by Western blotting; format: cell-based
Method in brief: (§2)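 HeLa, U87 and BE-SK-N-BE(2) cells incubated with compound at 50 or 100 µM for 48 or 72 h. Total lysates in 2× Laemmli buffer, boiled 10 min, run on 15% SDS-PAGE and blotted. Probed for acetyl-H3 and H3K18ac, with GAPDH as constitutive control.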

Saccharomyces cerevisiae [3] = test: Reduction of wild type Saccharomyces cerevisiae growth at 0.2 mM after 48 hrs; format: functional, organism-based
Method in brief: (§3)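 Spot assay on S. cerevisiae. Wild type (S288c or BY4742) and isogenic HAT deletion strains were used: gcn5Δ, elp3Δ and sas2Δ in S288c; gcn5Δ and rtt109Δ in BY4742. Growth was scored against wild type after 48 h at 28 °C.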

[4] = Cytotoxicity against human BE-SK-N-BE(2) cells assessed as cell viability at 100 uM after 48 to 72 hrs by trypan blue exclusion assay; format: cell-based; settings: read-out: Activity; method in brief: as §1
Homo sapiens [5] = organism: Homo sapiens; test: Inhibition of histone acetyltransferase in human BE-SK-N-BE(2) cells assessed as AcH3 and H3AcK18 level after 72 hrs by Western blotting; format: cell-based; method in brief: as §2
Homo sapiens [6] = organism: Homo sapiens; test: Inhibition of histone acetyltransferase in human BE-SK-N-BE(2) cells assessed as AcH3 and H3AcK18 level after 48 to 72 hrs by Western blotting; format: cell-based; method in brief: as §2
[7] = Cytotoxicity against human U87 cells assessed as cell viability at 50 to 100 uM after 48 to 72 hrs by trypan blue exclusion assay; format: cell-based; settings: u-87mg atcc; method in brief: as §1
Saccharomyces cerevisiae [8] = test: Growth inhibition of Saccharomyces cerevisiae S288c harboring gcn5delta mutant at 0.2 mM after 48 hrs; format: functional, organism-based; method in brief: as §3
Saccharomyces cerevisiae [9] = test: Growth inhibition of Saccharomyces cerevisiae S288c harboring gcn5delta mutant after 48 hrs; format: functional, organism-based; method in brief: as §3
[10] = biological target: Histone acetyltransferase KAT2B (Homo sapiens) (UniProt Q92831); test: Inhibition of human recombinant histone acetyltransferase PCAF assessed as acetylation of histone H3 at 0.15 to 0.6 mM
Sequence of Histone acetyltransferase KAT2B (Homo sapiens) (Q92831 whole entry, looked up, the tested form may be a part): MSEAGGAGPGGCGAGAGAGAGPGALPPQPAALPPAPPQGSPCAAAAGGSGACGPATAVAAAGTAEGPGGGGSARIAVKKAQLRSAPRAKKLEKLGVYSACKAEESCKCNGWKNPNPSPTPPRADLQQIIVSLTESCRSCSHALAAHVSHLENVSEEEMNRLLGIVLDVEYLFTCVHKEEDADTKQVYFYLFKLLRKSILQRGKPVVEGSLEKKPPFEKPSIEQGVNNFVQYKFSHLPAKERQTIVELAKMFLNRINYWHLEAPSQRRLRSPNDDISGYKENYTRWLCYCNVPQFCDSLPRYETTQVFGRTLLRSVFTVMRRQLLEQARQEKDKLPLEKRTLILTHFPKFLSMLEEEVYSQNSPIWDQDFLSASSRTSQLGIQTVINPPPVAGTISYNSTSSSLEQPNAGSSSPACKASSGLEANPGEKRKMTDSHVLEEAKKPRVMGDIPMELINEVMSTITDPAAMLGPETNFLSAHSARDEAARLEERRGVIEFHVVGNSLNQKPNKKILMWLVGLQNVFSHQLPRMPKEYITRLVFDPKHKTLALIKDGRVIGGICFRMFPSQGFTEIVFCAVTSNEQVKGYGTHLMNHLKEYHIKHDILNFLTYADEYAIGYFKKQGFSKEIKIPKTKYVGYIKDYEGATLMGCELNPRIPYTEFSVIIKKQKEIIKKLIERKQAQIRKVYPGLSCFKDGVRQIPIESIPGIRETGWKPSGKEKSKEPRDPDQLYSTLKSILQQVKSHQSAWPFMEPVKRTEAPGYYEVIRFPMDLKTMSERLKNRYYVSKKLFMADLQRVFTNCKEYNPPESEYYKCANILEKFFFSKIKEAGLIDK
Method in brief: (§4)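 Fluorescent in vitro HAT kit assay. Human recombinant HAT catalytic domains (Gcn5, p300, PCAF) were incubated with acetyl-CoA and histone H3 substrate, with inhibitor at 0.15, 0.3 and 0.6 mM. Anacardic acid at 15 µM served as reference. Residual activity measured relative to untreated control. Each reaction run three times, standard errors given.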

Saccharomyces cerevisiae [11] = test: Reduction of growth of Saccharomyces cerevisiae harboring gcn5delta mutant at 0.2 mM after 48 hrs; format: functional, organism-based; method in brief: as §3
HeLa [12] = test: Inhibition of histone acetyltransferase in human HeLa cells assessed as AcH3 and H3AcK18 level after 72 hrs by Western blotting; format: cell-based; method in brief: as §2
HeLa [13] = test: Inhibition of histone acetyltransferase in human HeLa cells assessed as AcH3 and H3AcK18 level after 48 to 72 hrs by Western blotting; format: cell-based; method in brief: as §2
Saccharomyces cerevisiae [14] = test: Growth inhibition of Saccharomyces cerevisiae BY4742 harboring gcn5delta mutant after 48 hrs; format: functional, organism-based; method in brief: as §3
U-87MG ATCC [15] = test: Inhibition of histone acetyltransferase in human U87 cells assessed as AcH3 and H3AcK18 level after 72 hrs by Western blotting; format: cell-based; method in brief: as §2
[16] = biological target: Histone acetyltransferase GCN5 (Saccharomyces cerevisiae) (UniProt Q03330); test: Inhibition of Saccharomyces cerevisiae S288c histone acetyltransferase assessed as acetylation of histone H3 at 0.6 to 0.8 mM by Western blotting
Sequence of Histone acetyltransferase GCN5 (Saccharomyces cerevisiae) (Q03330 whole entry, looked up): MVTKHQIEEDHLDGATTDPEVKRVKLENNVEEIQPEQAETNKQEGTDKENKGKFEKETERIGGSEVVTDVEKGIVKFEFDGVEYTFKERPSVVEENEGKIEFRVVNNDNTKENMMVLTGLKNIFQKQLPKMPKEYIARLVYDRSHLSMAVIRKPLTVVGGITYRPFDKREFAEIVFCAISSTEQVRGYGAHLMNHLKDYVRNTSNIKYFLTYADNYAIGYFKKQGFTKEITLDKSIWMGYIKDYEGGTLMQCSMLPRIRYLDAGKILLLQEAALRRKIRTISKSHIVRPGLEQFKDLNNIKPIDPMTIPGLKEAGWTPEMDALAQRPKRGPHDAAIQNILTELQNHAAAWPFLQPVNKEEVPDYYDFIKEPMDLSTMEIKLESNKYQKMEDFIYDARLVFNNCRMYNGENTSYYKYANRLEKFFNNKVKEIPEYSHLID

Saccharomyces cerevisiae [17] = test: Growth inhibition of Saccharomyces cerevisiae BY4742 harboring gcn5delta mutant at 0.2 mM after 48 hrs; format: functional, organism-based; method in brief: as §3
[18] = biological target: T1, Histone acetyltransferase SAS2 (Saccharomyces cerevisiae (strain ATCC 204508 / S288c) (Baker's yeast)) (UniProt P40963); test: Inhibition of Saccharomyces cerevisiae S288c histone acetyltransferase assessed as acetylation of histone H4 at 0.6 to 0.8 mM by Western blotting
T1 sequence (whole entry): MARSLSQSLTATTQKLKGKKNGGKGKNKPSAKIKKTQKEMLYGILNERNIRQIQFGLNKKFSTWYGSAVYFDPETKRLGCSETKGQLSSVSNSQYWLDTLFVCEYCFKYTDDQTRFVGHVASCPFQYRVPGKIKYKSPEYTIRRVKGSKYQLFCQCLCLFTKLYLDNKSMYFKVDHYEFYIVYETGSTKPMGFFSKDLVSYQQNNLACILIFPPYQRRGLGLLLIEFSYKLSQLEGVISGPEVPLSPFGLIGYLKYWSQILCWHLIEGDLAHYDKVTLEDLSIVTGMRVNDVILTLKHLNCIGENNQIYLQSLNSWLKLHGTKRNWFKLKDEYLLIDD
Method in brief: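 S288c wild-type yeast grown at 28 °C in YPD with 1% DMSO, plus compound at 0.6 or 0.8 mM. Total protein extracts boiled in Laemmli buffer, run on 15% SDS-PAGE and blotted. Probed for pan-acetylated H3 and H4, with unmodified H3 and ADA2 as loading standards. Acetylation normalized to ADA2. Triplicate experiments, SD reported.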

[19] = biological target: Histone acetyltransferase p300 (Homo sapiens) (UniProt Q09472); test: Inhibition of human recombinant histone acetyltransferase p300 assessed as acetylation of histone H3 at 0.6 mM; method in brief: as §4
Sequence of Histone acetyltransferase p300 (Homo sapiens) (Q09472 whole entry): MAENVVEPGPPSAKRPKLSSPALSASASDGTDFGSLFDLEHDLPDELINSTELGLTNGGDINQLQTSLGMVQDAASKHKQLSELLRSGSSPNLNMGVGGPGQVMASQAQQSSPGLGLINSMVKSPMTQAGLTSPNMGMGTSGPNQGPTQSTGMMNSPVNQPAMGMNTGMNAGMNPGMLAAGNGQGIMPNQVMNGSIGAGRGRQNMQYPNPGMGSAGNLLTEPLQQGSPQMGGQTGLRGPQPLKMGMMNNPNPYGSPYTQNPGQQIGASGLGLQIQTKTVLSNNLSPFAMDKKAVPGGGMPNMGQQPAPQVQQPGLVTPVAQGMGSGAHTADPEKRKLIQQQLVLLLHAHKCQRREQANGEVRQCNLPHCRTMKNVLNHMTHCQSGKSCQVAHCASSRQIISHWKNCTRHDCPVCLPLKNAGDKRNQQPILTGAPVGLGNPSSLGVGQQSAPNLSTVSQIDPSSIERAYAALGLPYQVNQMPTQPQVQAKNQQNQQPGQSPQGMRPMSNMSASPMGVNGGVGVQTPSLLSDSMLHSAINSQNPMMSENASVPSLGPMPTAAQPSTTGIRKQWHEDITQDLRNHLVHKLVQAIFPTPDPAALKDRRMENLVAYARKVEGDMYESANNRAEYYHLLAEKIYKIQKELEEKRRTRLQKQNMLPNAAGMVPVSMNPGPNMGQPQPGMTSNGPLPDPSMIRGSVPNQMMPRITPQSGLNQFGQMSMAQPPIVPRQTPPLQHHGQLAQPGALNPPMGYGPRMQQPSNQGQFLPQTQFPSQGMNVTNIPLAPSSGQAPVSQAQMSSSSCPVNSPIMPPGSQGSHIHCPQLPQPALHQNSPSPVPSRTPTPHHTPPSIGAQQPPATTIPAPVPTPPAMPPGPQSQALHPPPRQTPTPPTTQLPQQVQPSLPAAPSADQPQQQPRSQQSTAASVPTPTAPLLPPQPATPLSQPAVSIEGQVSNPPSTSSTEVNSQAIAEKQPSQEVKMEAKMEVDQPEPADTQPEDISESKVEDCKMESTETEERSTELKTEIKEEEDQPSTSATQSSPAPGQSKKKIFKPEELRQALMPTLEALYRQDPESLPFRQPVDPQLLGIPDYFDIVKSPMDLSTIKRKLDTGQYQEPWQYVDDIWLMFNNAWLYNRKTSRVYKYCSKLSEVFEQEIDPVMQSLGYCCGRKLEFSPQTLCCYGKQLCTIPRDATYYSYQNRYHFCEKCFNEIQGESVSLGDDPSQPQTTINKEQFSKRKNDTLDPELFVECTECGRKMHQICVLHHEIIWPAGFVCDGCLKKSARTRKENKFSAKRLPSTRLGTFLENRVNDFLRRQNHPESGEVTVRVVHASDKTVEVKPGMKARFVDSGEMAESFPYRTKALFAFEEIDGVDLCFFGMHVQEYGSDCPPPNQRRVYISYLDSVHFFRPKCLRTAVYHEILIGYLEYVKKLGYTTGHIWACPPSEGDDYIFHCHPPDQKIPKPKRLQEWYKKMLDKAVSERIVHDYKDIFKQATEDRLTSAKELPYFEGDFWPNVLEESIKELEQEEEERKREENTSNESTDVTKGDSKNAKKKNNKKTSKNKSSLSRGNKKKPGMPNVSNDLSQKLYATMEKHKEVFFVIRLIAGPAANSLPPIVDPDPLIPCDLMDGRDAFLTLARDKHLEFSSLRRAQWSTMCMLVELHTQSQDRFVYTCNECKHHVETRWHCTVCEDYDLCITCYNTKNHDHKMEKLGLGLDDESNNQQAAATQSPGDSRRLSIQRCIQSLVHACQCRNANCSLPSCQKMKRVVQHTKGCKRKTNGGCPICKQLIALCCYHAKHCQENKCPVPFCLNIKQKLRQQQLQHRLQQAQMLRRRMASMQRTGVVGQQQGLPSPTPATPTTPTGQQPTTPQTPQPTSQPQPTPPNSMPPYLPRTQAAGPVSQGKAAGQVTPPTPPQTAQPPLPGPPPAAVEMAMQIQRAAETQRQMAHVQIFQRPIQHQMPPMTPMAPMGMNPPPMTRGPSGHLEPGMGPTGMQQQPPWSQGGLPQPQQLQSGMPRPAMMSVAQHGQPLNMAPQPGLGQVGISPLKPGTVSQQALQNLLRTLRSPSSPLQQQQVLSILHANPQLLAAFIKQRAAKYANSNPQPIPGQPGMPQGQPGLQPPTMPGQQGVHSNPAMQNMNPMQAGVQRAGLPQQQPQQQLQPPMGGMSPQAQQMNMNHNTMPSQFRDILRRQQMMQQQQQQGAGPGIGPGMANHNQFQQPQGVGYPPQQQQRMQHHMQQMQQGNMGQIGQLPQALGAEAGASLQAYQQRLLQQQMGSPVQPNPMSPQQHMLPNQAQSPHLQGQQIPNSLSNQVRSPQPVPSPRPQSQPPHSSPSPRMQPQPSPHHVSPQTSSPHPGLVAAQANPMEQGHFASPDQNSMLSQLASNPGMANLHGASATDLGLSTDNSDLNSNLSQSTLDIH

Saccharomyces cerevisiae [20] = test: Reduction of wild type Saccharomyces cerevisiae growth at 1 mM after 48 hrs; format: functional, organism-based; method in brief: as §3
Saccharomyces cerevisiae [21] = test: Reduction of growth of Saccharomyces cerevisiae harboring gcn5delta mutant at 1 mM after 48 hrs; format: functional, organism-based; method in brief: as §3
Saccharomyces cerevisiae [22] = test: Growth inhibition of Saccharomyces cerevisiae S288c harboring elp3delta mutant at 0.5 mM after 48 hrs; format: functional, organism-based; method in brief: as §3
Saccharomyces cerevisiae [23] = test: Growth inhibition of Saccharomyces cerevisiae BY4742 harboring rtt109delta mutant at 0.5 mM after 48 hrs; format: functional, organism-based; method in brief: as §3
Saccharomyces cerevisiae [24] = test: Growth inhibition of Saccharomyces cerevisiae S288c harboring sas2delta mutant at 0.5 mM after 48 hrs; format: functional, organism-based; method in brief: as §3
Saccharomyces cerevisiae [25] = test: Growth inhibition of Saccharomyces cerevisiae S288c harboring gcn5delta mutant at 0.5 mM after 48 hrs; format: functional, organism-based; method in brief: as §3
Saccharomyces cerevisiae [26] = test: Reduction of growth of Saccharomyces cerevisiae harboring gcn5delta mutant at 0.5 mM after 48 hrs; format: functional, organism-based; method in brief: as §3
Saccharomyces cerevisiae [27] = test: Growth inhibition of Saccharomyces cerevisiae BY4742 harboring gcn5delta mutant at 0.5 mM after 48 hrs; format: functional, organism-based; method in brief: as §3
Saccharomyces cerevisiae [28] = test: Reduction of wild type Saccharomyces cerevisiae growth at 0.5 mM after 48 hrs; format: functional, organism-based; method in brief: as §3
Saccharomyces cerevisiae [29] = test: Growth inhibition of Saccharomyces cerevisiae S288c harboring gcn5delta mutant at 0.75 mM after 48 hrs; format: functional, organism-based; method in brief: as §3
Saccharomyces cerevisiae [30] = test: Growth inhibition of Saccharomyces cerevisiae BY4742 harboring gcn5delta mutant at 0.75 mM after 48 hrs; format: functional, organism-based; method in brief: as §3
Saccharomyces cerevisiae [31] = test: Growth inhibition of Saccharomyces cerevisiae S288c harboring elp3delta mutant at 0.75 mM after 48 hrs; format: functional, organism-based; method in brief: as §3
Saccharomyces cerevisiae [32] = test: Growth inhibition of Saccharomyces cerevisiae BY4742 harboring rtt109delta mutant at 0.75 mM after 48 hrs; format: functional, organism-based; method in brief: as §3
Saccharomyces cerevisiae [33] = test: Growth inhibition of Saccharomyces cerevisiae S288c harboring sas2delta mutant at 0.75 mM after 48 hrs; format: functional, organism-based; method in brief: as §3

CC(C)=NNc1nc(-c2ccc(Cl)cc2)cs1
Non-toxic: Activity (HeLa [1]) | Activity [7]
inactive: inhibition [10] | inhibition [18]
50%: inhibition [16]
30%: viability at 100 µM [4]
active: inhibition (U-87MG ATCC [2]) Dose-dependent effect | Activity (Saccharomyces cerevisiae [3]) | inhibition (Homo sapiens [5]) | inhibition (Homo sapiens [6]) Dose-dependent effect | growth inhibition (GI) (Saccharomyces cerevisiae [8]) | growth inhibition (GI) (Saccharomyces cerevisiae [9]) Dose-dependent effect | Activity (Saccharomyces cerevisiae [11]) | inhibition (HeLa [12]) | inhibition (HeLa [13]) Dose-dependent effect | growth inhibition (GI) (Saccharomyces cerevisiae [14]) Dose-dependent effect | inhibition (U-87MG ATCC [15]) | growth inhibition (GI) (Saccharomyces cerevisiae [17]) | inhibition [19]

C/C(=N/Nc1nc(-c2ccc(Cl)cc2)cs1)c1ccccn1
active: Activity (Saccharomyces cerevisiae [20]) | Activity (Saccharomyces cerevisiae [21])

CCC(CC)=NNc1nc(-c2ccc(Cl)cc2)cs1
active: Activity (Saccharomyces cerevisiae [3]) | growth inhibition (GI) (Saccharomyces cerevisiae [8]) | Activity (Saccharomyces cerevisiae [11]) | growth inhibition (GI) (Saccharomyces cerevisiae [17])

Clc1ccc(-c2csc(NN=C3CCCC3)n2)cc1
inactive: growth inhibition (GI) (Saccharomyces cerevisiae [22]) | growth inhibition (GI) (Saccharomyces cerevisiae [23]) | growth inhibition (GI) (Saccharomyces cerevisiae [24])
active: growth inhibition (GI) (Saccharomyces cerevisiae [25]) | Activity (Saccharomyces cerevisiae [26]) | growth inhibition (GI) (Saccharomyces cerevisiae [27]) | Activity (Saccharomyces cerevisiae [28])

COc1cc(/C=C/C(=O)CC(=O)/C=C/c2ccc(O)c(OC)c2)ccc1O
inactive: growth inhibition (GI) (Saccharomyces cerevisiae [31]) | growth inhibition (GI) (Saccharomyces cerevisiae [32]) | growth inhibition (GI) (Saccharomyces cerevisiae [33])
active: growth inhibition (GI) (Saccharomyces cerevisiae [29]) | growth inhibition (GI) (Saccharomyces cerevisiae [30])

CC/C(C)=N/Nc1nc(-c2ccc(Cl)cc2)cs1
active: Activity (Saccharomyces cerevisiae [3]) | growth inhibition (GI) (Saccharomyces cerevisiae [8]) | Activity (Saccharomyces cerevisiae [11]) | growth inhibition (GI) (Saccharomyces cerevisiae [17])
